The text below walks through data of ChEMBL document CHEMBL1140473, “Novel potent macrocyclic inhibitors of the hepatitis C virus NS3 protease: use of cyclopentane and cyclopentene P2-motifs” (Bioorg Med Chem, 2007).

The test system of experiment [1] is Hepatitis C virus. The experiment can be described thus: Antiviral activity against HCV 1b replicon in Huh7 cells after 48 hrs. The experiment is classed as functional, organism-based, Hepacivirus hominis. The settings on record: genotype 1b, Huh-7, 48 h. Put shortly:
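Huh-7 cells carrying a subgenomic genotype 1b replicon with firefly luciferase, kept under 0.5 mg/ml G418. Cells seeded at 1500 per well, dosed after 24 h with fivefold serial dilutions (DMSO ≤1% final), incubated 48 h, then lysed for luciferase read-out. EC50 is the concentration lowering luciferase signal 50% versus untreated control.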
Background: Replicon systems follow genome replication, usually without infectious particles.

Experiment [2] can be described thus: Inhibition of HCV 1a recombinant full length NS3/4A protease. Also noted: species or system Hepatitis C virus subtype 1a. In short, it runs like this:
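Preincubated 30 min at room temperature, then started with 2 μM FRET substrate RET S1. Fluorescence (ex 355/em 500 nm) followed 20 min. IC50 by non-linear fit; Ki = IC50/(1+S/Km), assuming competitive inhibition.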

Experiment [3] can be described thus: Inhibition of human chymotrypsin.
Experiment [4] can be described thus: Inhibition of human elastase.
Experiment [5] has as its target Cathepsin B (Homo sapiens, UniProt P07858). As to the kind of experiment: Inhibition of human cathepsin B.

In experiment [1], `COc1ccc2c(O[C@@H]3C[C@H]4C(=O)N[C@]5(C(=O)O)C[C@H]5C=CCCCCN(N)C(=O)[C@@H]4C3)cc(-c3ccccc3)nc2c1` had an EC50 of 7600 nM. Further, the inhibition constant (Ki) in experiment [2] is 6 nM.
`COc1ccc2c(O[C@@H]3C[C@H]4C(=O)N[C@]5(C(=O)O)C[C@H]5C=CCCCCN(NC(=O)OC(C)(C)C)C(=O)[C@@H]4C3)cc(-c3ccccc3)nc2c1`: in experiment [1], the EC50 was greater than 10000 nM. Besides, in experiment [2], the inhibition constant (Ki) worked out at 31 nM.
The matching figures for `COc1ccc2c(O[C@@H]3C[C@H]4C(=O)N[C@]5(C(=O)NS(=O)(=O)C6CC6)C[C@H]5C=CCCCCN(NC(=O)OC(C)(C)C)C(=O)[C@@H]4C3)cc(-c3ccccc3)nc2c1`: 530 nM and 0.07 nM.
The matching figures for `COc1ccc2c(O[C@H]3C=C4C(=O)N(N)CCCCC/C=C\[C@@H]5C[C@@]5(C(=O)O)NC(=O)[C@@H]4C3)cc(-c3ccccc3)nc2c1`: 4500 nM and 110 nM.
`COc1ccc2c(O[C@@H]3C[C@H]4C(=O)N[C@]5(C(=O)O)C[C@H]5/C=C\CCCCCN(N)C(=O)[C@@H]4C3)cc(-c3ccccc3)nc2c1`: in experiment [1], the EC50 was greater than 10000 nM. In experiment [2], the inhibitory constant (Ki) stood at 120 nM.
The matching figures for `COc1ccc2c(O[C@H]3CC4C(=O)N(N)CCCCCCC=C[C@@H]5C[C@@]5(C(=O)O)NC(=O)[C@@H]4C3)cc(-c3ccccc3)nc2c1` (stereo partly specified): greater than 10000 nM and greater than 10000 nM.
On to `COc1ccc2c(O[C@H]3CC4C(=O)N(NC(=O)OC(C)(C)C)CCCCCCC=C[C@@H]5C[C@@]5(C(=O)O)NC(=O)[C@@H]4C3)cc(-c3ccccc3)nc2c1` (stereo partly specified), for which the EC50 in experiment [1] was greater than 10000 nM. In addition, in experiment [2], the inhibition constant Ki was greater than 10000 nM.
On to `COc1ccc2c(O[C@@H]3C[C@H]4C(=O)N[C@]5(C(=O)NS(=O)(=O)C6CC6)C[C@H]5C=CCCCCN(N)C(=O)[C@@H]4C3)cc(-c3ccccc3)nc2c1`, for which the EC50 in experiment [1] is 33 nM. In addition, in experiment [2], the inhibition constant Ki amounted to 0.19 nM.
`COc1ccc2c(O[C@@H]3C[C@H]4C(=O)N[C@]5(C(=O)O)C[C@H]5/C=C\CCCCCN(NC(=O)OC(C)(C)C)C(=O)[C@@H]4C3)cc(-c3ccccc3)nc2c1` had an EC50 in experiment [1] greater than 10000 nM. Also, in experiment [2], the inhibitory constant (Ki) turned out to be 710 nM.
The matching figures for `COc1ccc2c(O[C@H]3C[C@H]4C(=O)NCCCCC=C[C@@H]5C[C@@]5(C(=O)O)NC(=O)[C@@H]4C3)cc(-c3ccccc3)nc2c1`: greater than 10000 nM and 260 nM.
Regarding `COc1ccc2c(O[C@@H]3C[C@H]4C(=O)N[C@]5(C(=O)O)C[C@H]5/C=C\CCCN(NC(=O)OC(C)(C)C)C(=O)[C@@H]4C3)cc(-c3ccccc3)nc2c1`, the EC50 in experiment [1] is greater than 10000 nM. In experiment [2], the inhibition constant (Ki) amounted to 130 nM.
The matching figures for `COc1ccc2c(O[C@H]3C[C@H]4C(=O)NCCCCC=C[C@@H]5C[C@@]5(C(=O)NS(=O)(=O)C5CC5)NC(=O)[C@@H]4C3)cc(-c3ccccc3)nc2c1`: 4400 nM and 2.2 nM.
For `COc1ccc2c(O[C@@H]3C[C@H]4C(=O)N[C@]5(C(=O)O)C[C@H]5C=CCCCCN(C)C(=O)[C@@H]4C3)cc(-c3ccccc3)nc2c1`, the response in experiment [1] was half-maximal at 2200 nM (EC50). For the same compound, the Ki in experiment [2] worked out at 44 nM.
On to `COc1ccc2c(O[C@@H]3C[C@H]4C(=O)N[C@]5(C(=O)NS(=O)(=O)C6CC6)C[C@H]5C=CCCCCN(C)C(=O)[C@@H]4C3)cc(-c3ccccc3)nc2c1`, for which the EC50 in experiment [1] came to 9.1 nM. Further, the inhibitory constant (Ki) was 0.41 nM in experiment [2], greater than 5000 nM in experiment [3], greater than 5000 nM in experiment [4] and 2200 nM in experiment [5].

The term EC50 denotes the midpoint of the concentration-response curve. What is called Ki is the equilibrium dissociation constant of an inhibitor or competing ligand from its target.
